Here are results for six molecules from ChEMBL document CHEMBL4376851 (J Med Chem, 2020).

What is called pIC50 is the IC50 on a negative log10 scale, so that one unit is a factor of ten. Low readings indicate a high IC50, high ones a low IC50. The term inhibition denotes how much of the control response was suppressed.

pIC50: −log10 of the molar value.

The species entered for assay [1] is Rattus norvegicus. Nature of the assay: Selectivity index, ratio of IC50 for rat kidney ALR1 using sodium D-glucuronate as substrate incubated for 1 min and measured up to 4 mins using H2O-dissolved compound to IC50 for rat lens ALR2 using D,L-glyceraldehyde as substrate incubated for 1 min and measured up to 4 mins using H2O-dissolved compound. An outline of the steps: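 Selectivity factor computed as IC50(ALR1, rat kidney, D-glucuronate) divided by IC50(ALR2, rat lens, D,L-glyceraldehyde), both measured with compounds in water.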

Assay [2] addresses T1, Aldo-keto reductase family 1 member B1 (Rattus norvegicus, UniProt P07943). The assay can be described thus: Inhibition of rat lens ALR2 using D,L-glyceraldehyde as substrate incubated for 1 min and measured up to 4 mins using H2O-dissolved compound by spectrophotometric analysis. An outline of the steps:
(§1)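 ALR2 purified from lenses of male Wistar rats (8–9 weeks, 200–230 g); in vitro reduction of D,L-glyceraldehyde (5.0 mM) monitored. Solvent was water or 1% DMSO. Same enzyme batch throughout. IC50 is the mean of two measurements or mean ± SD of at least three.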

Assay [3] has as its target T1, Aldo-keto reductase family 1 member B1. Nature of the assay: Inhibition of rat lens ALR2 using D,L-glyceraldehyde as substrate incubated for 1 min and measured up to 4 mins using 1% DMSO-dissolved compound by spectrophotometric analysis. An outline of the steps: as §1
The nature of assay [4]: Inhibition of rat kidney ALR1 using sodium D-glucuronate as substrate incubated for 1 min and measured up to 4 mins using H2O-dissolved compound by spectrophotometric analysis. An outline of the steps:
(§2)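 ALR1 purified from kidneys of male Wistar rats (8–9 weeks, 200–230 g); reduction of D-glucuronate monitored. Inhibitor dissolved in water. I (%) is inhibition at 100 μM inhibitor. Same enzyme batch throughout. Values are means of two measurements or mean ± SD of at least three.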

For assay [5], the species on record is Rattus norvegicus. The assay can be described thus: Inhibition of rat kidney ALR1 at 100 uM using sodium D-glucuronate as substrate incubated for 1 min and measured up to 4 mins using H2O-dissolved compound by spectrophotometric analysis relative to control. An outline of the steps:
as §2

Assay [6] can be described thus: Antioxidant activity assessed as DPPH radical scavenging activity by measuring reduction in absorbance at 200 uM after 30 mins (reference value: 0.013 +/- 0.012). The assay is classed as functional. The essentials:
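Stable DPPH radical, 50 μM in ethanol, incubated without (blank) or with test compound at 200 μM; absorbance decline at 518 nm read after the initial 30-min interval. Mean ± SD of at least three measurements.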
In general terms: The DPPH test is a chemical assay of radical scavenging.

Assay [7] deals with T1, Aldo-keto reductase family 1 member B1. The assay can be described thus: Inhibition of rat lens ALR2 using methylglyoxal as substrate incubated for 1 min and measured up to 4 mins by spectrophotometric analysis. The essentials:
(§3)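 Rat lens ALR2 with methylglyoxal (0.5 mM), 4-hydroxynonenal (0.5 mM) or GS-HNE (1.0 mM). IC50 is mean ± SD of at least three measurements.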

Assay [8] addresses T2, Sorbitol dehydrogenase (Ovis aries) (UniProt P07846).
T2 sequence (whole entry): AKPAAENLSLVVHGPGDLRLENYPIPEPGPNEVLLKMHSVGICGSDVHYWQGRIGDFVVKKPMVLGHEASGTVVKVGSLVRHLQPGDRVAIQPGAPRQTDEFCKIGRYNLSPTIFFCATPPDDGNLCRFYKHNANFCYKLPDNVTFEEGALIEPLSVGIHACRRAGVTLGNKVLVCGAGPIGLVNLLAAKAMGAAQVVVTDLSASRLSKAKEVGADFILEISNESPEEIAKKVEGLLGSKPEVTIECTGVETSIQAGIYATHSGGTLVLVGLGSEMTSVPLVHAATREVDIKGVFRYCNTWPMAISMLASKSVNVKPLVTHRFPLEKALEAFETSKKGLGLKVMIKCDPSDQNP
The assay can be described thus: Inhibition of sheep liver sorbitol dehydrogenase at 100 uM using sorbitol as substrate measured for 4 mins in presence of NAD+ by spectrophotometric analysis relative to control.

Assay [9] addresses Aldo-keto reductase family 1 member B1 (Rattus norvegicus) (UniProt P07943). The assay can be described thus: Inhibition of ALR2 in rat lens assessed as reduction in sorbitol accumulation preincubated for 30 mins followed by D-glucose addition and measured after 3 hrs by resazurin based fluorescence analysis. An outline of the steps: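 Isolated eye lenses from female Wistar rats (9–10 weeks, 210–250 g) incubated with 50 mM glucose, alongside glucose-free and glucose-only controls. Inhibitor at 1, 10, 50 and 100 μM; lens sorbitol measured. Mean ± SEM of at least five independent incubations.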
In general terms: The colour change of resazurin is a common sign of viable cells or microbes.

Assay [10] deals with T1, Aldo-keto reductase family 1 member B1. Nature of the assay: Inhibition of rat lens ALR2 using 4-hydroxynonenal as substrate incubated for 1 min and measured up to 4 mins by spectrophotometric analysis. The essentials:
as §3

Assay [11] addresses Aldo-keto reductase family 1 member B1 (Homo sapiens, UniProt P15121). Nature of the assay: Inhibition of human AKR1B1 expressed in Escherichia coli using D,L-glyceraldehyde as substrate incubated for 1 min and measured up to 4 mins using by spectrophotometric analysis.
For assay [12], the target named is T1, Aldo-keto reductase family 1 member B1. The assay can be described thus: Inhibition of rat lens ALR2 using 4-hydroxynonenal glutathione as substrate incubated for 1 min and measured up to 4 mins by spectrophotometric analysis. The essentials:
as §3

For assay [13], the target named is Aldo-keto reductase family 1 member B10 (Homo sapiens, UniProt O60218). Nature of the assay: Inhibition of human AKR1B10 using D,L-glyceraldehyde as substrate incubated for 1 min and measured up to 4 mins using by spectrophotometric analysis. The essentials:
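Human recombinant AKR1B10 at 10 μg/mL protein with 5 mM DL-glyceraldehyde substrate and 0.12 mM NADPH cofactor. Run without DMSO. IC50 is mean ± SD of at least three measurements.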

The species entered for the next assay is Homo sapiens. Nature of the assay: Selectivity index, ratio of IC50 for human AKR1B10 to IC50 for human AKR1B1 expressed in Escherichia coli. The essentials:
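Ratio of IC50s against recombinant human AKR1B10 and AKR1B1, each measured without DMSO as inhibition of DL-glyceraldehyde reduction. AKR1B10 used 5 mM substrate, 0.12 mM nicotinamide adenine dinucleotide phosphate cofactor and 10 μg/mL protein. AKR1B1 used the rat-lens ALR2 assay conditions at 5 μg/mL protein. IC50s are mean ± SD of at least three measurements.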

Chain of Aldo-keto reductase family 1 member B10 (O60218 whole entry): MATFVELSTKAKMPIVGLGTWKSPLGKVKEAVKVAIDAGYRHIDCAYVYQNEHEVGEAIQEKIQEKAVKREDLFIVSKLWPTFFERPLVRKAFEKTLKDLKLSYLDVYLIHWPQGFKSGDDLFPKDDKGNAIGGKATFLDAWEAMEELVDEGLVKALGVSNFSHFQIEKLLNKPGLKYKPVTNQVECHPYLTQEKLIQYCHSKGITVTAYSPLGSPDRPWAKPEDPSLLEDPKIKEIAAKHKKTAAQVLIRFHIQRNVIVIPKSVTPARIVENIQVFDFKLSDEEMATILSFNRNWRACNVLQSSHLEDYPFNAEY

For the molecule `O=C(O)Cn1c2ccccc2c2nn(Cc3ccccc3)c(=O)nc21`, the Ratio IC50 in the assay filed under Rattus norvegicus [1] is > 230. Besides, the negative logarithm of the IC50 (pIC50) in assay [2] was 6.36; in assay [3], 6.10; in [4], < 4.00. Further, in the assay filed under Rattus norvegicus [5], the inhibition amounted to 37.8%.

As to `O=C(O)Cn1c2ccccc2c2nnc(S)nc21`, the Reduction in absorbance at 518 nm (DPPH) in assay [6] was 0.219. The same molecule gave a negative-log IC50 (pIC50) in [4] of 4.46.

Regarding `O=C(O)Cn1c2ccccc2c2n[nH]c(=O)nc21`, the negative logarithm of the IC50 (pIC50) was 7.40 in assay [7]; 7.38 in assay [2]; 7.29 in [3]; 6.67 in assay [10]; 7.18 in assay [11]; < 4.00 in [4]. Moreover, the results for the negative-log IC50 (pIC50) in assay [12] and in assay [13] were 6.53 and 4.25, respectively. Also, the Ratio IC50 in the assay filed under Rattus norvegicus [1] is > 2380; in the assay listed under Homo sapiens it was > 850. The Reduction in absorbance at 518 nm (DPPH) in assay [6] was found to be 0.057. For the same molecule, the figures for the inhibition (in assay [8]; in [9]; in the assay listed under Rattus norvegicus [5]) were 0.9%, “Dose-dependent effect” and 24%, respectively.

As to `COc1ccc2[nH]cc(CCNC(C)=O)c2c1`, the Reduction in absorbance at 518 nm (DPPH) in [6] is 0.022.

For the molecule `O=C(O)Cn1nc2c3ccccc3n(CC(=O)O)c2nc1=O`, in the assay listed under Rattus norvegicus [1], the Ratio IC50 was determined as 168. Also, the pIC50 is 6.92 in assay [2], 6.63 in assay [3] and 4.69 in assay [4].

`COCn1nc2c3ccccc3n(CC(=O)O)c2nc1=O`: the Ratio IC50 in the assay filed under Rattus norvegicus [1] was > 1180. Also, the pIC50 was 7.07 in assay [2], 6.93 in assay [3] and < 4.00 in assay [4]. Also, the Reduction in absorbance at 518 nm (DPPH) in assay [6] came to 0.042. Besides, in the assay listed under Rattus norvegicus [5], the inhibition was 13.4%.
